# From ChEMBL document CHEMBL1268908, “Design, synthesis, radiolabeling, and in vivo evaluation of carbon-11 labeled N-[2-[4-(3-cyanopyridin-2-yl)piperazin-1-yl]ethyl]-3-methoxybenzamide, a potential positron emission tomography tracer for the dopamine D(4) receptors” (J Med Chem, 2010)
# Experiments:
# Hippocampus [1] = test: Biodistribution in rhesus monkey hippocampus at 150.3 MBq, iv after 21 mins; format: ADME, organism-based, Macaca mulatta; conditions: in vivo, 0.35 h
# Summary of the method: (§1)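 Single male rhesus monkey anesthetized with ketamine 10 mg/kg im, head fixed. Attenuation correction by 20 min 68Ge-68Ga transmission scan. [11C]-tracer in saline (pH 7.4) given iv, specific radioactivity 2.9 TBq/μmol at injection. Dynamic 3D PET emission scan over 90 min in frames of 0.5 to 5 min. MRI T1 images used to define VOIs. Uptake expressed as […].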
# Striatum [2] = test: Biodistribution in rhesus monkey striatum at 150.3 MBq, iv after 4.5 mins; format: ADME, organism-based, Macaca mulatta; conditions: in vivo, 0.075 h
# [3] = Biodistribution in rhesus monkey entorhinal cortex at 150.3 MBq, iv after 45 mins; format: ADME, organism-based, Macaca mulatta; conditions: in vivo, 0.75 h; summary of the method: as §1
# [4] = Biodistribution in rhesus monkey occipital lobe at 150.3 MBq, iv after 9.5 mins; format: ADME, organism-based, Macaca mulatta; conditions: in vivo
# Hippocampus [5] = test: Biodistribution in rhesus monkey hippocampus at 150.3 MBq, iv after 8.5 mins; format: ADME, organism-based, Macaca mulatta; conditions: in vivo
# Summary of the method: (§2)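 Male rhesus monkey under ketamine 10 mg/kg im, head fixed; 20 min 68Ge-68Ga transmission scan, then 90 min dynamic 3D PET (6×0.5, 7×1, 20×2, 8×5 min frames) after iv [11C]-labelled tracer in saline, specific radioactivity about 2.9 TBq/μmol at injection. Regions defined on T1-weighted MRI; uptake expressed as % injected dose per mL.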
# Striatum [6] = test: Biodistribution in rhesus monkey striatum at 150.3 MBq, iv after 72.5 mins; format: ADME, organism-based, Macaca mulatta; conditions: in vivo
# [7] = Biodistribution in rhesus monkey cerebellum at 150.3 MBq, iv after 35 mins; format: ADME, organism-based, Macaca mulatta; conditions: in vivo
# Summary of the method: (§3)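 Male rhesus monkey under ketamine (10 mg/kg im) with head fixation. After a 20 min 68Ge-68Ga transmission scan, the [11C]-labelled tracer in saline (pH 7.4) was injected iv, at 2.9 TBq/μmol specific radioactivity at injection. A dynamic 3D PET scan followed over 90 min (6×0.5, 7×1, 20×2, 8×5 min frames). Regions were defined on T1-weighted 1.5 T MRI, and uptake is given as %ID/mL.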
# [8] = Biodistribution in rhesus monkey entorhinal cortex at 170.3 MBq, iv after 17 mins; format: ADME, organism-based, Macaca mulatta; conditions: in vivo, in the assay text read “150.3 MBq” for “170.3 MBq”; summary of the method: as §1
# Striatum [9] = test: Biodistribution in rhesus monkey striatum at 150.3 MBq, iv after 29 mins; format: ADME, organism-based, Macaca mulatta; conditions: in vivo
# [10] = Biodistribution in rhesus monkey cerebellum at 150.3 MBq, iv after 17 mins; conditions: in vivo
# [11] = Biodistribution in rhesus monkey cerebellum at 150.3 MBq, iv after 23 mins; format: ADME, organism-based, Macaca mulatta; conditions: in vivo; summary of the method: as §3
# [12] = Biodistribution in rhesus monkey cerebellum at 150.3 MBq, iv after 0.75 mins; format: ADME, organism-based, Macaca mulatta; conditions: in vivo, 45 s; summary of the method: as §3
# [13] = Biodistribution in rhesus monkey entorhinal cortex at 150.3 MBq, iv after 67.5 mins; format: ADME, organism-based, Macaca mulatta; conditions: in vivo, 1.125 h; summary of the method: as §1
# [14] = Biodistribution in rhesus monkey entorhinal cortex at 150.3 MBq, iv after 29 mins; format: ADME, organism-based, Macaca mulatta; conditions: in vivo; summary of the method: as §1
# [15] = Biodistribution in rhesus monkey entorhinal cortex at 150.3 MBq, iv after 19 mins; format: ADME, organism-based, Macaca mulatta; conditions: in vivo; summary of the method: as §1
# Hippocampus [16] = test: Biodistribution in rhesus monkey hippocampus at 150.3 MBq, iv after 77.5 mins; format: ADME, organism-based, Macaca mulatta; conditions: in vivo; summary of the method: as §2
# Striatum [17] = test: Biodistribution in rhesus monkey striatum at 150.3 MBq, iv after 37 mins; format: ADME, organism-based, Macaca mulatta; conditions: in vivo
# [18] = Biodistribution in rhesus monkey entorhinal cortex at 150.3 MBq, iv after 39 mins; format: ADME, organism-based, Macaca mulatta; conditions: in vivo, 0.65 h; summary of the method: as §1
# Hippocampus [19] = test: Biodistribution in rhesus monkey hippocampus at 150.3 MBq, iv after 41 mins; format: ADME, organism-based, Macaca mulatta; conditions: in vivo; summary of the method: as §2
# Hippocampus [20] = test: Biodistribution in rhesus monkey hippocampus at 150.3 MBq, iv after 67.5 mins; format: ADME, organism-based, Macaca mulatta; conditions: in vivo, 1.125 h; summary of the method: as §2
# [21] = Biodistribution in rhesus monkey cerebellum at 150.3 MBq, iv after 27 mins; format: ADME, organism-based, Macaca mulatta; conditions: in vivo, 0.45 h; summary of the method: as §3
# [22] = Biodistribution in rhesus monkey occipital lobe at 150.3 MBq, iv after 37 mins; format: ADME, organism-based, Macaca mulatta; conditions: in vivo; summary of the method: as §2
# [23] = Biodistribution in rhesus monkey entorhinal cortex at 150.3 MBq, iv after 49 mins; format: ADME, organism-based, Macaca mulatta; conditions: in vivo; summary of the method: as §1
# [24] = Biodistribution in rhesus monkey cingulate cortex at 150.3 MBq, iv after 31 mins; format: ADME, organism-based, Macaca mulatta; conditions: in vivo; summary of the method: as §3
# [25] = Biodistribution in rhesus monkey occipital lobe at 150.3 MBq, iv after 49 mins; format: ADME, organism-based, Macaca mulatta; conditions: in vivo
# Summary of the method: (§4)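 A male rhesus monkey was anaesthetised with ketamine 10 mg/kg im and placed in a head fixation device. A 20 min 68Ge-68Ga transmission scan was run for attenuation correction. Radiotracer in saline (pH 7.4) was given iv, about 52 pmol (18 ng), at 2.9 TBq/μmol at injection. A dynamic 3D PET scan followed for 90 min. Regional VOIs were defined on a T1-weighted MRI, with uptake expressed as %ID/mL.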
# Hippocampus [26] = test: Biodistribution in rhesus monkey hippocampus at 150.3 MBq, iv after 27 mins; format: ADME, organism-based, Macaca mulatta; conditions: in vivo, 0.45 h; summary of the method: as §1
# Striatum [27] = test: Biodistribution in rhesus monkey striatum at 150.3 MBq, iv after 13 mins; format: ADME, organism-based, Macaca mulatta; conditions: in vivo
# [28] = Biodistribution in rhesus monkey retina at 150.3 MBq, iv after 62.5 mins; format: ADME, organism-based, Macaca mulatta; conditions: in vivo
# [29] = Biodistribution in rhesus monkey occipital lobe at 150.3 MBq, iv after 82.5 mins; format: ADME, organism-based, Macaca mulatta; conditions: in vivo, 1.375 h
# [30] = Biodistribution in rhesus monkey occipital lobe at 150.3 MBq, iv after 41 mins; format: ADME, organism-based, Macaca mulatta; conditions: in vivo; summary of the method: as §4
# Hippocampus [31] = test: Biodistribution in rhesus monkey hippocampus at 150.3 MBq, iv after 23 mins; format: ADME, organism-based, Macaca mulatta; conditions: in vivo; summary of the method: as §1
# Hippocampus [32] = test: Biodistribution in rhesus monkey hippocampus at 150.3 MBq, iv after 57.5 mins; format: ADME, organism-based, Macaca mulatta; conditions: in vivo; summary of the method: as §2
# Striatum [33] = test: Biodistribution in rhesus monkey striatum at 150.3 MBq, iv after 31 mins; format: ADME, organism-based, Macaca mulatta; conditions: in vivo
# Hippocampus [34] = test: Biodistribution in rhesus monkey hippocampus at 150.3 MBq, iv after 1.75 mins; format: ADME, organism-based, Macaca mulatta; conditions: in vivo, 105 s; summary of the method: as §1
# [35] = Biodistribution in rhesus monkey cingulate cortex at 150.3 MBq, iv after 67.5 mins; format: ADME, organism-based, Macaca mulatta; conditions: in vivo, 1.125 h; summary of the method: as §1
# Hippocampus [36] = test: Biodistribution in rhesus monkey hippocampus at 150.3 MBq, iv after 43 mins; format: ADME, organism-based, Macaca mulatta; conditions: in vivo; summary of the method: as §2
# [37] = Biodistribution in rhesus monkey occipital lobe at 150.3 MBq, iv after 5.5 mins; format: ADME, organism-based, Macaca mulatta; conditions: in vivo
# Striatum [38] = test: Biodistribution in rhesus monkey striatum at 150.3 MBq, iv after 0.75 mins; format: ADME, organism-based, Macaca mulatta; conditions: in vivo, 45 s
# [39] = Biodistribution in rhesus monkey cingulate cortex at 150.3 MBq, iv after 11 mins; format: ADME, organism-based, Macaca mulatta; conditions: in vivo; summary of the method: as §3
# [40] = Biodistribution in rhesus monkey retina at 150.3 MBq, iv after 87.5 mins; format: ADME, organism-based, Macaca mulatta; conditions: in vivo
# [41] = Biodistribution in rhesus monkey entorhinal cortex at 150.3 MBq, iv after 25 mins; format: ADME, organism-based, Macaca mulatta; conditions: in vivo; summary of the method: as §1
# [42] = Biodistribution in rhesus monkey occipital lobe at 150.3 MBq, iv after 43 mins; format: ADME, organism-based, Macaca mulatta; conditions: in vivo; summary of the method: as §4
# [43] = Biodistribution in rhesus monkey cerebellum at 150.3 MBq, iv after 0.25 mins; format: ADME, organism-based, Macaca mulatta; conditions: in vivo, 15 s; summary of the method: as §3
# [44] = Biodistribution in rhesus monkey entorhinal cortex at 150.3 MBq, iv after 47 mins; format: ADME, organism-based, Macaca mulatta; conditions: in vivo; summary of the method: as §1
smiles,measurement,setting,value
[11CH3]Oc1cccc(C(=O)NCCN2CCN(c3ncccc3C#N)CC2)c1,Drug uptake,Hippocampus [1],17.71 kBq/ml
same,Drug uptake,Striatum [2],42.26 kBq/ml
same,Drug uptake,[3],10.89 kBq/ml
same,Drug uptake,[4],25.01 kBq/ml
same,Drug uptake,Hippocampus [5],30.9853 kBq/ml
same,Drug uptake,Striatum [6],9.016 kBq/ml
same,Drug uptake,[7],11.95 kBq/ml
same,Drug uptake,[8],20.28 kBq/ml
same,Drug uptake,Striatum [9],15.32 kBq/ml
same,Drug uptake,[10],18.41 kBq/ml
same,Drug uptake,[11],16.31 kBq/ml
same,Drug uptake,[12],56.67 kBq/ml
same,Drug uptake,[13],7.481 kBq/ml
same,Drug uptake,[14],15.05 kBq/ml
same,Drug uptake,[15],21.93 kBq/ml
same,Drug uptake,Hippocampus [16],8.119 kBq/ml
same,Drug uptake,Striatum [17],12.6 kBq/ml
same,Drug uptake,[18],13.49 kBq/ml
same,Drug uptake,Hippocampus [19],11.5929 kBq/ml
same,Drug uptake,Hippocampus [20],8.799 kBq/ml
same,Drug uptake,[21],15.14 kBq/ml
same,Drug uptake,[22],11.24 kBq/ml
same,Drug uptake,[23],9.688 kBq/ml
same,Drug uptake,[24],14.33 kBq/ml
same,Drug uptake,[25],9.036 kBq/ml
same,Drug uptake,Hippocampus [26],15.74 kBq/ml
same,Drug uptake,Striatum [27],24.68 kBq/ml
same,Drug uptake,[28],54.08 kBq/ml
same,Drug uptake,[29],8.356 kBq/ml
same,Drug uptake,[30],9.836 kBq/ml
same,Drug uptake,Hippocampus [31],17.98 kBq/ml
same,Drug uptake,Hippocampus [32],7.745 kBq/ml
same,Drug uptake,Striatum [33],14.4435 kBq/ml
same,Drug uptake,Hippocampus [34],50.86 kBq/ml
same,Drug uptake,[35],9.959 kBq/ml
same,Drug uptake,Hippocampus [36],10.83 kBq/ml
same,Drug uptake,[37],32.15 kBq/ml
same,Drug uptake,Striatum [38],64.38 kBq/ml
same,Drug uptake,[39],25.93 kBq/ml
same,Drug uptake,[40],52.04 kBq/ml
same,Drug uptake,[41],17.3 kBq/ml
same,Drug uptake,[42],9.37 kBq/ml
same,Drug uptake,[43],40.52 kBq/ml
same,Drug uptake,[44],11.44 kBq/ml
